# Assay results reported in PubChem BioAssay AID1381 (University of Pittsburgh Molecular Library Screening Center, 2008).
# About 1,000 (0.45%) of roughly 220,000 compounds were called active.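 The calls were made as follows: active = plate z-score of nuclear minus cytoplasmic receptor signal below a set negative limit, without overly bright fluorescence or cell loss (cut at about -3.5 in these data, passing the limit was not always enough); inactive = the rest, inconclusive results apart.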 This excerpt belongs to a sample that is enriched for actives.
# Test: inhibitors of GR-EGFP nuclear translocation, primary screen, dynein cargo transport inhibitor project, imaging, high-content, 3617.4 mouse cells (AID 1381)
# Settings: at 20 µM, stimulated with dexamethasone, 1 µM
# In short: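 Buffer or medium: tet-free, stripped-serum medium; Also added: dexamethasone, 1.0 µM final; Technique: high-content fluorescence imaging after fixation; Times: 48 h induction, 1 h compound, 30 min dex at 37 °C; Read-out: per-cell GR-EGFP intensity, nucleus versus surrounding cytoplasmic ring, well-averaged.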
# [1] = measured here: cell count per field
# [2] = measured here: cytoplasmic GR-EGFP intensity, stronger effect = higher value
# [3] = measured here: nuclear GR-EGFP intensity, stronger effect = lower value
Structure (SMILES),z-score (stronger effect = lower value),z-score [1],z-score [2],z-score [3]
Cc1ccc(O)c(CCc2ccccc2)n1,0.491 (inactive),-0.946,-0.202,0.586
COc1cccc(-c2ccc(SCC(=O)N3CCN(c4ccccc4)CC3)nn2)c1,1.32 (inactive),-1.03,-0.273,1.04
Cc1ccc2nc(-c3ccncc3)cc(C(=O)Nc3ccc(OC(F)F)cc3)c2c1,-0.0501 (inactive),0.497,-0.311,-0.123
COC(=O)c1ccc(Sc2ccc(F)cc2)c(N)c1,0.257 (inactive),0.499,-0.377,0.132
CC1(C)CCSC(/C=C/c2ccccc2)=N1,-6.85 (active),1.01,1.09,-2.95
Cc1ccc(Cn2c(NC(=O)c3ccco3)nc3ccccc32)cc1,0.337 (inactive),-0.00289,-0.18,0.336
CCOc1cc(N2CCOCC2)c(OCC)cc1NC(=O)C1=NN(c2cccc(C)c2)C(=O)CC1,0.424 (inactive),0.873,-0.249,-0.0907
CCc1cccc(NC(=O)CCC(=O)O)c1,0.674 (inactive),-0.0336,-0.309,-0.143
COc1ccc(CN(Cc2ccc(OC)cc2)C(=O)c2cccs2)cc1,-0.594 (inactive),0.82,-0.256,-0.492
N#Cc1cccc(NC(=O)COC(=O)c2ccccc2C(=O)c2ccc(Cl)c([N+](=O)[O-])c2)c1,-0.407 (inactive),0.615,-0.326,-0.496
CCCC1NC(=S)NC(C)=C1C(C)=O (configuration not stated),0.661 (inactive),0.486,-0.194,0.234
O=C(Nn1c(SCc2ccc([N+](=O)[O-])cc2)nc2ccccc2c1=O)c1ccc(F)cc1,-0.621 (inactive),3.84,-0.327,-0.596
COc1ccc(Cl)cc1CSc1ncn[nH]1,1 (inactive),-0.49,-0.24,0.812
CCOc1ccccc1N1CCN(C(=O)COc2ccc3c(C)cc(=O)oc3c2)CC1,1.35 (inactive),-0.138,-0.356,0.787
COc1ccc(C(=O)NCC(=O)N/N=C/c2ccc([N+](=O)[O-])s2)cc1OC,-0.653 (inactive),0.617,-0.211,-0.24
Nc1ccccc1SCc1cc([N+](=O)[O-])cc2c1OCOC2,-0.839 (inactive),0.822,3.91,0.0233
O=C1/C(=C\c2cccnc2)CN(Cc2ccccc2)C/C1=C\c1cccnc1,-3.59 (active),-0.00204,0.672,-2.16
Cc1ccnc(N2CCN(C(=O)CSc3nc4ccccc4nc3N3CCCCC3)CC2)c1,-1.05 (inactive),0.232,-0.187,-0.257
